Screens deposited in PubChem by Sanford-Burnham Center for Chemical Genomics.
hIAP act = human IAP activators, primary screen, biochemical, luminescence, uHTS | Intestinal-type alkaline phosphatase (Homo sapiens), P09923 | purified human IAP, CDP-Star luminescence, 30 min; active compounds read high; 1 = vehicle-only enzyme, 0 = enzyme-free background | activation factor at 10 µM | actives 0.16% (n = 330,000) | AID 2524, 2010;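 active means activation factor of the enzyme at least 2-fold when tested at 20 µM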
Target sequence (P09923 whole entry, looked up): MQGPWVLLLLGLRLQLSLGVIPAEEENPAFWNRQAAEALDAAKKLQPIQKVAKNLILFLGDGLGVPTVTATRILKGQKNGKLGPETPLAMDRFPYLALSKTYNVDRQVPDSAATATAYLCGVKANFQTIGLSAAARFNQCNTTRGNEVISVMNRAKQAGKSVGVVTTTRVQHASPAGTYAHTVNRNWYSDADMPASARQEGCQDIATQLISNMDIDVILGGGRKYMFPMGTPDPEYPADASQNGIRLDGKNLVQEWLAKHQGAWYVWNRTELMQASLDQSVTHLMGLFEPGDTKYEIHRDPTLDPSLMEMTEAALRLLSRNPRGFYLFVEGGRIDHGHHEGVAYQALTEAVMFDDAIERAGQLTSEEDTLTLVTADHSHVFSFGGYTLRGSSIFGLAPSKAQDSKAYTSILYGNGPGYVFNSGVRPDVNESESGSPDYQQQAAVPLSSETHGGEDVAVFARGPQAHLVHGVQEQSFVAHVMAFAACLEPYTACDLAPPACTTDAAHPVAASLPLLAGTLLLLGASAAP
bIAP inh = bovine intestinal alkaline phosphatase inhibitors, primary screen, selectivity assay for TNAP inhibitor project, biochemical, bovine IAP, CDP-star luminescence. 190,000 tested, under 10 active. purified bovine IAP, 30 min. inhibition, % at 20 µM;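 active means over 50% inhibition of intestinal alkaline phosphatase at 20 µM in the single-dose screen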
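Assay system: bovine IAP enzyme; medium: DEA buffer 100 mM, pH 9.8, with MgCl2 1.0 mM, ZnCl2 0.02 mM; doses: 20 µM single dose; incubation: enzyme reaction for 30 min at room temperature; detection: CDP-star luminescence signal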
hIAP inh = human IAP inhibitors, primary screen, biochemical, luminescence, uHTS. Intestinal-type alkaline phosphatase (Homo sapiens), P09923. actives 0.12% (n = 330,000). purified IAP, CDP-Star luminescence, 30 min. AID 2544, 2010. inhibition, % at 10 µM;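 active means inhibition reaching a set limit with compound at 10 µM in the primary screen, cut at about 35% in these data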;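 further: plate controls were DMSO wells with enzyme for no effect and no-enzyme buffer wells for full effect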
bIAP activator = bovine intestinal alkaline phosphatase activators, primary screen, biochemical, bovine IAP, CDP-star luminescence; alkaline phosphatase, intestinal [Bos taurus]; purified bovine IAP, 30 min; active compounds read high; fold of DMSO-control signal, blank-subtracted; activation factor at 20 µM; actives 0.17% (n = 200,000);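 active means activation factor of 2 or more at 20 µM, a signal rise over negative controls twice the positive control's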
mIAP activ = activators of mouse IAP, primary screen, biochemical, luminescence, uHTS; intestinal alkaline phosphatase [Mus musculus]; muIAP, CDP-Star luminescence, 30 min; active compounds read high; 1 = vehicle-only enzyme signal, 0 = enzyme-free wells; activation factor at 10 µM; actives 0.24% (n = 330,000);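 active means activation factor of at least 2 at 20 µM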
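Assay system: mouse IAP enzyme / Compound: DMSO-dissolved test compounds / Timing: 30 min, room temperature / Measured by: luminescence from enzymatic CDP-Star hydrolysis / Control set: DMSO-only wells, enzyme-free buffer wells as negative control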
mIAP block = inhibitors of mouse IAP, primary screen, biochemical, luminescence, uHTS. actives 0.2% (n = 330,000). inhibition, % at 10 µM. purified mouse IAP, CDP-Star luminescence, 30 min;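 active means inhibition of at least 40% at 10 µM in the primary screen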;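 further: plate controls were DMSO with enzyme for no effect and no enzyme wells for full effect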
hIAP act confirm = human IAP activators, confirmation, biochemical, luminescence, single concentration, uHTS hits. shares compounds with hIAP act. purified IAP, CDP-Star luminescence, 30 min; active compounds read low. activation (%Activity, negative = activation), % at 8.3 µM. actives 10% (n = 880). AID 434926, 2010;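 active means at least twofold enzyme activation in any of six single-dose repeats, which the averaged readout prints as negative percent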
An asterisk follows results filed as active; . = not tested or not shown. Compounds with a hit are over-represented: about 0.79% of the library has one in this group of screens.

SMILES | hIAP act | bIAP inh | hIAP inh | bIAP activator | mIAP activ | mIAP block | hIAP act confirm
CSCCC(NS(=O)(=O)c1ccccc1F)C(=O)N1CCCCCC1 (stereo unspecified) | 1.2 | . | -20 | . | 1.1 | -5 | .
O=C(Cc1ccc([N+](=O)[O-])cc1)OCc1c(F)cccc1Cl | 0.96 | . | 4 | . | 0.99 | 1 | .
COc1cc(NC(C)CCCN)c2ncccc2c1 (stereo unspecified) | 0.48 | . | 52* | . | 0.99 | 1 | -49
CC1=NN(c2ccccc2)C(=O)/C1=C\C=C1\N(C)c2ccccc2C1(C)C | 0.6 | 0 | 40* | 1 | 0.6 | 40* | -24
COc1ccc(N=Nc2ccc(O)c3ncccc23)cc1 | 1.1 | . | -14 | . | 1.1 | -9 | .
Cc1cccc(CC(Cc2nc3ccccc3[nH]2)c2nc3ccccc3[nH]2)c1 (stereo unspecified) | 2.4* | -332 | -140 | 4.3* | 1.4 | -41 | 30
Cn1nnnc1SCC(=O)Nc1ccccc1-c1ccccc1 | 0.62 | 9 | 38* | 0.9 | 0.93 | 8 | -2
Cc1ccc(NS(=O)(=O)c2ccc(-c3cnc(C4CC4)o3)cc2)cc1 | 0.63 | . | 37* | . | 0.99 | 1 | -5
CCSC(=O)N(CC)CC(=O)Nc1c(CC)cccc1CC | 1.1 | 10 | -8 | 0.9 | 1.1 | -5 | .
CN(C(=O)COC(=O)CNC(=O)c1ccccc1F)C1CCCCC1 | 1.1 | . | -5 | . | 0.92 | 8 | .
Cc1cccc(OCC(=O)NNC(=O)CCCCC(=O)NNC(=O)COc2cccc(C)c2)c1 | 3.2* | . | -224 | . | 0.86 | 14 | -33
CCOC1=C/C(=C/c2c(N)n3nc(CC(=O)N4CCCCC4)sc3nc2=O)C=CC1=O | 0.78 | . | 22 | . | 0.9 | 10 | .
CC(NC(=O)C1CCC(CNS(=O)(=O)c2ccc3c(c2)C(C)(C)C(=O)N3C)CC1)c1ccccc1 (stereo unspecified) | 0.88 | . | 12 | . | 1 | -1 | .
Cc1cc(-c2nn(-c3ccccc3F)cc2CN2CCC(C(N)=O)CC2)c(C)s1 | 1 | -6 | -1 | 1.1 | 1.1 | -11 | .
S=c1[nH]nc(-c2cc(-c3ccccc3)n[nH]2)n1/N=C/c1ccc(Cl)cc1 | 2* | . | -103 | . | 0.99 | 0 | 4
C[C@@H]1O[C@@H](O[C@@H]2C(=O)c3c(O)cc(O)cc3O[C@H]2c2ccc(O)c(O)c2)[C@H](O)[C@H](O)[C@H]1O | 0.65 | . | 35* | . | 0.86 | 14 | -43
CC(C)c1ccc(NC(=O)c2cccc(Br)c2)cc1 | 2.4* | 18 | -145 | 0.8 | 1 | -1 | -13
CCCCOc1cccc(C2/C(=C(\O)c3ccc4c(c3)OCCO4)C(=O)C(=O)N2CCN2CCOCC2)c1 (stereo unspecified) | 0.58 | . | 42* | . | 1 | -1 | -91*
COc1ccc(NC(=O)Nc2ccc3c(c2)OCO3)c(C)c1 | 1.2 | . | -21 | . | 0.98 | 2 | .
CCSc1nnc(NC(=O)c2ccc3ccccc3n2)s1 | 2.1* | 1 | -113 | 1 | 0.85 | 15 | -7
Cc1c(NC(=O)c2ccc(NS(=O)(=O)c3ccccc3)cc2)c(=O)n(-c2ccccc2)n1C | 1.1 | . | -7 | . | 1.1 | -7 | .
C[C@@H]1CN([C@H](C)CO)C(=O)c2cc(NC(=O)Nc3ccc(C(F)(F)F)cc3)ccc2O[C@H]1CN(C)S(=O)(=O)c1cccs1 | 1 | . | 0 | . | 1.7 | -69 | .
O=C(COC(=O)c1ccc(S(=O)(=O)NCc2ccco2)cc1)Nc1ccccc1 | 1 | . | -4 | . | 1 | 0 | .
O=C(CN1C(=O)c2ccccc2C1=O)OCC(=O)c1ccccc1 | 0.97 | . | 2 | . | 1 | -4 | .
Cc1nnc(NC(=O)CSc2n[nH]c(-c3ccccc3C)n2)s1 | 0.59 | . | 41* | . | 0.95 | 5 | -21
SMILES | hIAP act | bIAP inh | hIAP inh | bIAP activator | mIAP activ | mIAP block | hIAP act confirm
COc1cc(OC)cc(C(=O)NNC(=O)C(=O)Nc2cc(OC)c(Cl)cc2OC)c1 | 0.61 | . | 39* | . | 1 | -2 | -34
COC(=O)c1ccc(OC(=O)C2CSC3(C)CCC(=O)N23)cc1 (stereo unspecified) | 0.97 | . | 3 | . | 0.88 | 12 | .
COc1ccc(OC)c(NC(=O)C2CCN(Cc3cnn(-c4ccccc4)c3-n3cccc3)CC2)c1 | 0.97 | -14 | 3 | 1.1 | 1.1 | -10 | .
CC(=O)N1c2ccc(S(=O)(=O)N3CCC(C(=O)Nc4cccc(Cl)c4)CC3)cc2CC1C (stereo unspecified) | 2* | . | -100 | . | 2 | -98 | -64
COC(=O)/C(C#N)=C/c1c(Oc2cc(C)cc(C)c2)nc2ccccn2c1=O | 2* | . | -103 | . | 0.88 | 12 | 1
CC1=Nc2ccccc2N=C(NC(=O)CSC(=S)N2CCN(C)CC2)C1c1ccccc1 (stereo unspecified) | 2.4* | . | -143 | . | 1.2 | -16 | 4
O=C(CN(C(=O)CNC(=O)c1ccco1)c1ccc(F)cc1)NC1CCCCC1 | 0.84 | . | 16 | . | 0.93 | 7 | .
O=C(Nc1ccc(F)cc1)Nc1ccc(S(=O)(=O)N2CCCC2)cc1 | 1 | . | -2 | . | 1.9 | -93 | .
CC1=Nc2ccccc2N=C(NC(=O)CSC(=S)N2CCCCC2)C1c1ccccc1 (stereo unspecified) | 1 | . | -1 | . | 1 | -4 | .
CC1(C)C[C@@H](O)CC2(C1)C[C@]1(C)CC(O)[C@H]2C(C)(C)C1 (stereo partly specified) | 2.1* | . | -105 | . | 0.94 | 6 | -93*
CN(Cc1ccccc1)C(=O)c1ccccc1N(C)S(=O)(=O)c1ccccc1 | 0.99 | . | 1 | . | 1 | 0 | .
COc1ccc(OC)c(NC(=O)c2cc(-c3cc(C)ccc3O)n[nH]2)c1 | 2.1* | . | -108 | . | 1 | -2 | -42*
O=C(NCC1CCCO1)c1ccc(Br)s1 (stereo unspecified) | 0.6 | . | 40* | . | 0.98 | 2 | 9
Cc1cccc(SCc2noc(C(=O)NCC3CCCO3)c2C(=O)O)c1 (stereo unspecified) | 0.65 | -2 | 35* | 1 | 0.96 | 4 | -213*
O=C(NCC1CCN(Cc2ccccc2F)CC1)Nc1ccccc1F | 1.1 | . | -7 | . | 1.3 | -30 | .
CCCCn1c(N)c(N(CCOC)C(=O)COC(=O)COc2cc(C)c(Cl)cc2C(C)C)c(=O)[nH]c1=O | 1.1 | . | -6 | . | 1 | -1 | .
CCc1ccc(-c2cc(C(=O)N/N=C/c3ccco3)[nH]n2)cc1 | 1.6 | 2 | -65 | 1 | 1 | -3 | .
